Assay results as given in ChEMBL document CHEMBL1151981, “Bioactive pyridine-N-oxide disulfides from Allium stipitatum” (J Nat Prod, 2009).
In brackets after ≈: the same amount, converted by molar mass. Activity calls are given as the source filed them. The calls are words filed in the database; no cut-off is given here.

Legend:
[1] = tested on: Mycobacterium tuberculosis; assay: Antibacterial activity against Mycobacterium tuberculosis infected in GKO C57BL/6 mouse assessed as bacterial number in spleen at 30 mg/kg/day administered 14 days postinfection via oral gavage for nine consecutive days measured on day 24 postinfection; assay type: functional
How it was run: (§1)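 Female GKO C57BL/6 mice, 8–10 weeks old, infected by low-dose aerosol with M. tuberculosis Erdman (50–100 CFU uptake confirmed day 1). Daily oral gavage in 0.5% methyl cellulose from day 14 for nine consecutive days; isoniazid given at 25 mg/kg/day. Five mice per group, with untreated and pretreatment controls. Lung and spleen CFU log-transformed; one-way ANOVA with Tukey test.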

[2] = tested on: Mycobacterium tuberculosis; assay: Upregulation of Rv0331 RNA expression in Mycobacterium tuberculosis H37Rv ATCC 27294 at 2 to 10 ug/ml after 6 hrs by microarray analysis; assay type: functional, organism-based
How it was run: (§2)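 H37Rv grown in 7H9 with 0.2% glycerol, 0.5% BSA fraction V, 0.05% Tween 80, 0.08% NaCl and 0.2% glucose to OD650 0.3. Treated with 2, 5 or 10 µg/mL compound, or matching DMSO, for 6 h. RNA isolated, labelled cDNA hybridised to microarrays. Predictive genes found by class prediction analysis.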

[3] = tested on: Mycolicibacterium smegmatis; assay: Inhibition of fatty acid biosynthesis in Mycobacterium smegmatis assessed as inhibition of [14C]acetate incorporation into soluble lipid at 30 ug/ml treated 2 hrs before [14C]acetate addition measured after 2 hrs of [14C]acetate infusion by whole-cell assay; assay type: functional, organism-based
How it was run: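 Replicating M. smegmatis whole cells exposed to compound at 30 µg/mL for 2 h, then [1-14C]acetate added for a further 2 h. Soluble lipids (mostly fatty acids) extracted and counts per minute compared with untreated control.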

[4] = Toxicity in C57BL/6 mouse assessed as maximum tolerated dose administered as single dose via oral gavage for 3 days measured 4 hrs after final dose; assay type: organism-based; settings: in vivo
How it was run: (§3)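 Female C57BL/6 mice, three per dose, got a single oral gavage dose of 30, 100 or 300 mg/kg. Observed at 4 and 6 h after dosing, then twice daily for 1 week. The tabulated data describe 3-day dosing.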

[5] = tested on: Mycobacterium tuberculosis; assay: Antibacterial activity against Mycobacterium tuberculosis H37Rv ATCC 27294 assessed as decrease in viable bacterial counts at 1.25 ug/ml after 7 days by spot-culture growth inhibition assay; assay type: functional
Mus musculus [6] = assay: Toxicity in C57BL/6 mouse assessed as adverse effect at 30 mg/kg administered as single dose via oral gavage for 3 days measured after 3 days post final dose; assay type: organism-based; design: dose 30 mg/kg, route oral; settings: in vivo, 72 h
[7] = tested on: Mycobacterium tuberculosis; assay: Upregulation of Rv3054c RNA expression in Mycobacterium tuberculosis H37Rv ATCC 27294 at 2 to 10 ug/ml after 6 hrs by microarray analysis; assay type: functional, organism-based; how it was run: as §2
[8] = tested on: Mycolicibacterium fortuitum; assay: Antibacterial activity against Mycobacterium fortuitum after 72 hrs; assay type: functional
How it was run: (§4)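 Fast-growing mycobacteria obtained from NCTC; cultures grown on Columbia blood agar with 7% defibrinated horse blood at 37 °C for 72 h before MIC determination. Ethambutol and isoniazid served as positive controls.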

A549 = assay: Cytotoxicity against human A549 cells after 96 hrs by sulforhodamine B assay; assay type: functional, cell-based; settings: A549, 96 h
How it was run: (§5)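 SRB assay. Cells seeded at 4000/well in DMEM and allowed to attach overnight at 37 °C, 5% CO2. Exposed in quadruplicate to freshly made compound, 0.1–25 µM, for 96 h. Fixed with ice-cold 10% TCA for 30 min, stained with 0.4% SRB in 1% acetic acid for 15 min. Absorbance read at 540 nm as % of untreated control; IC50 derived from means.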

Staphylococcus aureus [9] = assay: Antibacterial activity against Staphylococcus aureus EMRSA15 after 72 hrs; assay type: functional; settings: EMRSA15, 72 h
How it was run: (§6)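 S. aureus strains tested in a MIC assay; norfloxacin and oxacillin used as positive controls.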

Staphylococcus aureus [10] = assay: Antibacterial activity against tetracycline-effluxing Staphylococcus aureus XU212 after 72 hrs; assay type: functional; settings: XU212, 72 h; how it was run: as §6
[11] = tested on: Mycobacterium tuberculosis; assay: Effect on trxB2 RNA expression in Mycobacterium tuberculosis H37Rv ATCC 27294 at 2 to 10 ug/ml after 6 hrs by microarray analysis; assay type: functional, organism-based; how it was run: as §2
HT-29 = assay: Cytotoxicity against human HT-29 cells after 96 hrs by sulforhodamine B assay; assay type: functional, cell-based; settings: HT-29, 96 h; how it was run: as §5
Mycolicibacterium phlei = assay: Antibacterial activity against Mycobacterium phlei after 72 hrs; assay type: functional; how it was run: as §4
[12] = tested on: Mycobacterium tuberculosis; assay: Upregulation of dnaK RNA expression in Mycobacterium tuberculosis H37Rv ATCC 27294 at 2 to 10 ug/ml after 6 hrs by microarray analysis; assay type: functional, organism-based; how it was run: as §2
[13] = tested on: Mycobacterium tuberculosis; assay: Upregulation of Rv1334 RNA expression in Mycobacterium tuberculosis H37Rv ATCC 27294 at 2 to 10 ug/ml after 6 hrs by microarray analysis; assay type: functional, organism-based; how it was run: as §2
[14] = tested on: Mycobacterium tuberculosis; assay: Upregulation of Rv3463 RNA expression in Mycobacterium tuberculosis H37Rv ATCC 27294 at 2 to 10 ug/ml after 6 hrs by microarray analysis; assay type: functional, organism-based; how it was run: as §2
[15] = Cytotoxicity against human WI38 cells after 96 hrs by sulforhodamine B assay; assay type: cell-based; settings: WI-38, 96 h; how it was run: as §5
Mus musculus [16] = assay: Toxicity in C57BL/6 mouse assessed as transient lethargy at 100 mg/kg administered as single dose via oral gavage for 3 days measured 3 days after final dose; assay type: organism-based; design: dose 100 mg/kg, route oral; settings: in vivo, 72 h
[17] = tested on: Mycobacterium tuberculosis; assay: Effect on trxC RNA expression in Mycobacterium tuberculosis H37Rv ATCC 27294 at 2 to 10 ug/ml after 6 hrs by microarray analysis; assay type: functional, organism-based; how it was run: as §2
[18] = Toxicity in C57BL/6 mouse assessed as maximum tolerated dose administered as single dose via oral gavage for 3 days measured twice daily for 1 week after final dose; assay type: organism-based; settings: in vivo; how it was run: as §3
Staphylococcus aureus [19] = assay: Antibacterial activity against Staphylococcus aureus SA1199B overexpressing NorA efflux pump after 72 hrs; assay type: functional
[20] = tested on: Mycolicibacterium smegmatis; assay: Antibacterial activity against Mycobacterium smegmatis after 72 hrs; assay type: functional; how it was run: as §4
[21] = tested on: Mycobacterium tuberculosis; assay: Antibacterial activity against Mycobacterium tuberculosis infected in GKO C57BL/6 mouse assessed as bacterial number in lung at 30 mg/kg/day administered 14 days postinfection via oral gavage for nine consecutive days measured on day 24 postinfection; assay type: functional; how it was run: as §1
[22] = Toxicity in C57BL/6 mouse assessed as maximum tolerated dose administered as single dose via oral gavage for 3 days measured 6 hrs after final dose; assay type: organism-based; settings: in vivo; how it was run: as §3
[23] = tested on: Mycobacterium tuberculosis; assay: Upregulation of sigH RNA expression in Mycobacterium tuberculosis H37Rv ATCC 27294 at 2 to 10 ug/ml after 6 hrs by microarray analysis; assay type: functional, organism-based; how it was run: as §2
[24] = tested on: Mycolicibacterium smegmatis; assay: Antibacterial activity against Mycobacterium smegmatis mc2 2700 after 72 hrs; assay type: functional; settings: mc2 2700, 72 h
[25] = tested on: Mycobacterium tuberculosis; assay: Upregulation of dnaJ RNA expression in Mycobacterium tuberculosis H37Rv ATCC 27294 at 2 to 10 ug/ml after 6 hrs by microarray analysis; assay type: functional, organism-based; how it was run: as §2
[26] = tested on: Mycobacterium tuberculosis; assay: Upregulation of clpB RNA expression in Mycobacterium tuberculosis H37Rv ATCC 27294 at 2 to 10 ug/ml after 6 hrs by microarray analysis; assay type: functional, organism-based; how it was run: as §2
[27] = tested on: Mycobacterium tuberculosis; assay: Upregulation of hsp RNA expression in Mycobacterium tuberculosis H37Rv ATCC 27294 at 2 to 10 ug/ml after 6 hrs by microarray analysis; assay type: functional, organism-based; how it was run: as §2
[28] = tested on: Mycobacterium tuberculosis; assay: Upregulation of Rv1335 RNA expression in Mycobacterium tuberculosis H37Rv ATCC 27294 at 2 to 10 ug/ml after 6 hrs by microarray analysis; assay type: functional, organism-based; how it was run: as §2
[29] = tested on: Mycobacterium tuberculosis; assay: Antibacterial activity against Mycobacterium tuberculosis H37Rv ATCC 27294 assessed as decrease in viable bacterial counts at 0.01 to 5 ug/ml after 14 days by spot-culture growth inhibition assay; assay type: functional, organism-based
How it was run: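 Mid-exponential cultures (BCG rotated in 7H9/ADC/Tween 80; H37Rv standing in 7H9/OADC/Tween 80) diluted to 10³ cells/mL. 5 µL spotted onto 7H10 agar with 10% OADC containing compound at 0.01, 0.1, 0.5, 1 and 5 µg/mL. Incubated at 37 °C for 14 days. MIC taken as lowest concentration with no growth; no-compound well as growth control.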

MCF7 = assay: Cytotoxicity against human MCF7 cells after 96 hrs by sulforhodamine B assay; assay type: functional, cell-based; settings: MCF7, 96 h; how it was run: as §5
Mus musculus [30] = assay: Toxicity in C57BL/6 mouse assessed as lethality at 300 mg/kg administered as single dose via oral gavage for 3 days measured 2 days after final dose; assay type: organism-based; design: dose 300 mg/kg, route oral; settings: in vivo, 48 h; how it was run: as §3
Mus musculus [31] = assay: Toxicity in C57BL/6 mouse assessed as lethality at 300 mg/kg administered as single dose via oral gavage for 3 days measured 3 days after final dose; assay type: organism-based; design: dose 300 mg/kg, route oral; settings: in vivo, 72 h; how it was run: as §3

## CSSc1cccc[n+]1[O-]
[1]
  log10cfu: 6.17
[2]
  Activity: Active
[3]
  inhibition: Active
[4]
  MTD at 4 h: 30 mg/kg
[5]
  Activity: 99%
Mus musculus [6]
  Activity: Non-toxic
[7]
  Activity: Active
[8]
  MIC: 8 µg/mL (≈ 46.2 µM)
A549
  IC50: 220 nM
Staphylococcus aureus [9]
  MIC: 0.5 µg/mL (≈ 2.89 µM)
Staphylococcus aureus [10]
  MIC: 1 µg/mL (≈ 5.77 µM)
[11]
  Activity: Active
HT-29
  IC50: 1840 nM
Mycolicibacterium phlei
  MIC: 2 µg/mL (≈ 11.5 µM)
[12]
  Activity: Active
[13]
  Activity: Active
[14]
  Activity: Active
[15]
  IC50: 800 nM
Mus musculus [16]
  Activity: Toxic
[17]
  Activity: Active
[18]
  MTD at 168 h: 30 mg/kg
Staphylococcus aureus [19]
  MIC: 2 µg/mL (≈ 11.5 µM)
[20]
  MIC: 8 µg/mL (≈ 46.2 µM)
[21]
  log10cfu: 8.17
[22]
  MTD at 6 h: 30 mg/kg
[23]
  Activity: Active
[24]
  MIC: 8 µg/mL (≈ 46.2 µM)
[25]
  Activity: Active
[26]
  Activity: Active
[27]
  Activity: Active
[28]
  Activity: Active
[29]
  Activity: Active
MCF7
  IC50: 350 nM
Mus musculus [30]
  Activity: Toxic
Mus musculus [31]
  Activity: Toxic
